Results: ChEMBL document CHEMBL3734725, “Design, synthesis and preliminary biological studies of pyrrolidine derivatives as Mcl-1 inhibitors” (Bioorg Med Chem, 2015)
Each block holds one compound with its values, some of them ahead of it.

Tests used:
[1] = target: Induced myeloid leukemia cell differentiation protein Mcl-1 (Homo sapiens, UniProt Q07820); assay: Competitive binding affinity to Mcl-1 (unknown origin) using 5-FAM-Bid-BH3 peptide preincubated for 30 mins before 5-FAM-Bid-BH3 peptide addition and measured 20 mins after 5-FAM-Bid-BH3 peptide addition by fluorescence polarization assay
Outline: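 Mcl-1 preincubated 30 min at room temperature with compound in PBS (pH 7.3; 140 mM NaCl, 2.7 mM KCl, 1.8 mM KH₂PO₄). IC50 fitted, Ki calculated; three separate experiments.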

[2] = target: Apoptosis regulator Bcl-2 (Homo sapiens, UniProt P10415); assay: Competitive binding affinity to Bcl-2 (unknown origin) using 5-FAM-Bid-BH3 peptide preincubated for 30 mins before 5-FAM-Bid-BH3 peptide addition and measured 20 mins after 5-FAM-Bid-BH3 peptide addition by fluorescence polarization assay
Outline: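 Same FP competition with FAM-Bid-BH3 peptide at 10 nM final in PBS pH 7.3. Protein and compound preincubated 30 min at room temperature. IC50 fitted, then converted to Ki.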

[3] = Antiproliferative activity against human PC3 cells after 48 hrs by MTT assay; format: functional, cell-based; conditions: PC-3, 48 h
Outline: (§1)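 Cells grown in RPMI1640 with 10% fetal bovine serum at 37 °C, 5% CO₂. Log-phase cells seeded at 5000 per well and incubated 12 h, then exposed to a range of compound concentrations for 48 h. MTT (5 mg/mL) added for 4 h, medium removed, formazan dissolved in DMSO, absorbance read. IC50 reported.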

[4] = target: Bcl-2-like protein 1 (Homo sapiens, UniProt Q07817); assay: Competitive binding affinity to Bcl-XL (unknown origin) using 5-FAM-Bid-BH3 peptide preincubated for 30 mins before 5-FAM-Bid-BH3 peptide addition and measured 20 mins after 5-FAM-Bid-BH3 peptide addition by fluorescence polarization assayy
Outline: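 Same FP competition with FAM-Bid-BH3 peptide at 10 nM final in PBS pH 7.3. Protein and compound preincubated 30 min at room temperature. Final Bcl-2 376 nM, final Bcl-XL 170 nM. Polarization read at ex 485/em 535 nm in triplicate. IC50 fitted, then converted to Ki.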

[5] = tested on: MDA-MB-231; assay: Antiproliferative activity against human MDA-MB-231 cells after 48 hrs by MTT assay; format: functional, cell-based; conditions: MDA-MB-231, 48 h; outline: as §1
[6] = tested on: K562; assay: Antiproliferative activity against human K562 cells after 48 hrs by MTT assay; format: functional, cell-based; conditions: K562, 48 h; outline: as §1

Sequence of Apoptosis regulator Bcl-2 (P10415 whole entry): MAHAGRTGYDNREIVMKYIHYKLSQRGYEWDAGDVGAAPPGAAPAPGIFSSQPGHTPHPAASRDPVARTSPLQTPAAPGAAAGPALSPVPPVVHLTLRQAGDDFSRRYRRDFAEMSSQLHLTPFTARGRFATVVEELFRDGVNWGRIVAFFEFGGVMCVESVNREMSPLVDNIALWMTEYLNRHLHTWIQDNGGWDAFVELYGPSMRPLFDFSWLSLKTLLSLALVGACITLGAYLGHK
Sequence of Induced myeloid leukemia cell differentiation protein Mcl-1 (Q07820 whole entry): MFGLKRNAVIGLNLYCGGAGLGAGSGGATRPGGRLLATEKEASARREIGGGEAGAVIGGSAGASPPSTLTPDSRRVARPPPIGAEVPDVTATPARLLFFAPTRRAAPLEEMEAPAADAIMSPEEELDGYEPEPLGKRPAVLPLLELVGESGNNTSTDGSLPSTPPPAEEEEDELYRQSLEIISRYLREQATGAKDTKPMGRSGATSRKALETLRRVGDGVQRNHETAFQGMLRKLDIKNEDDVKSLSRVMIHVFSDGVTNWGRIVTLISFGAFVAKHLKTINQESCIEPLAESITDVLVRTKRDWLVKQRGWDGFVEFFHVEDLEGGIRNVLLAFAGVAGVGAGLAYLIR
Sequence of Bcl-2-like protein 1 (Q07817 whole entry): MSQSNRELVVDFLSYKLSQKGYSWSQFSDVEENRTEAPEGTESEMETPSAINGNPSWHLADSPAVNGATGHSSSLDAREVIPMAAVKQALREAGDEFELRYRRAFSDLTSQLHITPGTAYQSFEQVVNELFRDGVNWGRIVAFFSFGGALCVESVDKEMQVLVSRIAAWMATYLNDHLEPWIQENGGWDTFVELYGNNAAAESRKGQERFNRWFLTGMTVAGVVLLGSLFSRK

Ki [1]: 1.6 µM
SMILES: Cc1ccc(-c2ccc(O[C@H]3C[C@@H](C(=O)N[C@@H](Cc4ccccc4)C(=O)NS(=O)(=O)c4ccccc4)N(C(=O)OC(C)(C)C)C3)cc2)cc1

Ki [1]: > 10 µM
SMILES: CC(C)(C)OC(=O)N1C[C@@H](Oc2ccc(-c3ccccc3)cc2)C[C@H]1C(=O)N[C@H](C(=O)O)c1ccccc1

Ki [1]: > 10 µM
SMILES: CC(C)(C)OC(=O)N1C[C@@H](Oc2ccc(-c3ccccc3)cc2)C[C@H]1C(=O)NCC(=O)O

Ki [2]: 0.55 µM
Ki [4]: 1.2 µM
IC50 [5]: 14.9 µM
IC50 [6]: 22.1 µM
SMILES: Cc1ccc(-c2ccc(O[C@H]3C[C@@H](C(=O)N[C@@H](Cc4ccc(Br)cc4)C(=O)NS(=O)(=O)c4ccc(Cl)c([N+](=O)[O-])c4)N(C(=O)OC(C)(C)C)C3)cc2)cc1
IC50 [3]: 13.8 µM

Ki [1]: 3.2 µM
SMILES: CC(C)(C)OC(=O)N1C[C@@H](Oc2ccc(-c3ccccc3)cc2)C[C@H]1C(=O)N[C@@H](Cc1c[nH]c2ccccc12)C(=O)NS(=O)(=O)c1ccccc1

Ki [1]: > 10 µM
SMILES: CC(C)[C@H](NC(=O)[C@@H]1C[C@H](Oc2ccc(-c3ccccc3)cc2)CN1C(=O)OC(C)(C)C)C(=O)O

Ki [2]: 4.6 µM
Ki [4]: 8.7 µM
IC50 [5]: 15.4 µM
IC50 [6]: 22.4 µM
SMILES: Cc1ccc(-c2ccc(O[C@H]3C[C@@H](C(=O)N[C@@H](Cc4ccccc4)C(=O)NS(=O)(=O)c4ccc(Cl)c([N+](=O)[O-])c4)N(C(=O)OC(C)(C)C)C3)cc2)cc1
IC50 [3]: 13.5 µM

Ki [1]: > 10 µM
SMILES: CC(C)C[C@H](NC(=O)[C@@H]1C[C@H](Oc2ccc(-c3ccccc3)cc2)CN1C(=O)OC(C)(C)C)C(=O)O

Ki [1]: 3.3 µM
SMILES: Cc1ccc(S(=O)(=O)NC(=O)[C@H](Cc2ccccc2)NC(=O)[C@@H]2C[C@H](Oc3ccc(-c4ccccc4)cc3)CN2C(=O)OC(C)(C)C)cc1

Ki [1]: > 10 µM
SMILES: CC(C)[C@H](NC(=O)[C@@H]1C[C@H](Oc2ccc(Br)cc2)CN1C(=O)OC(C)(C)C)C(=O)O

Ki [1]: 1.9 µM
SMILES: Cc1ccc(-c2ccc(O[C@H]3C[C@@H](C(=O)N[C@@H](Cc4ccccc4)C(=O)NS(=O)(=O)c4ccc(C)cc4)N(C(=O)OC(C)(C)C)C3)cc2)cc1

Ki [1]: > 10 µM
SMILES: CC(C)(C)OC(=O)N1C[C@@H](Oc2ccc(Br)cc2)C[C@H]1C(=O)N[C@H](C(=O)O)c1ccccc1

Ki [1]: > 10 µM
SMILES: CC(C)(C)OC(=O)N1C[C@@H](Oc2ccc(Br)cc2)C[C@H]1C(=O)NCC(=O)O

SMILES: Cc1cc2c(C(C)C)c(O)c(O)c(C=O)c2c(O)c1-c1c(C)cc2c(C(C)C)c(O)c(O)c(C=O)c2c1O [GOSSYPOL]
IC50 [3]: 5.78 µM
Ki [4]: 0.77 µM
Ki [1]: 0.39 µM
IC50 [5]: 9.42 µM
IC50 [6]: 5.91 µM

Ki [2]: 0.93 µM
Ki [4]: 2.2 µM
IC50 [5]: 13.6 µM
IC50 [6]: 23 µM
SMILES: CC(C)(C)OC(=O)N1C[C@@H](Oc2ccc(-c3ccccc3)cc2)C[C@H]1C(=O)N[C@@H](Cc1ccc(Br)cc1)C(=O)NS(=O)(=O)c1ccc(Cl)c([N+](=O)[O-])c1
IC50 [3]: 10.7 µM

Ki [1]: 8.4 µM
SMILES: CC(C)(C)OC(=O)N1C[C@@H](Oc2ccc(-c3ccccc3)cc2)C[C@H]1C(=O)N[C@@H](Cc1ccccc1)C(=O)O

Ki [1]: 1.2 µM
SMILES: CC(C)(C)OC(=O)N1C[C@@H](Oc2ccc(-c3ccccc3)cc2)C[C@H]1C(=O)N[C@@H](Cc1ccc(Br)cc1)C(=O)NS(=O)(=O)c1ccccc1

Ki [1]: 0.99 µM
SMILES: Cc1ccc(S(=O)(=O)NC(=O)[C@H](Cc2ccc(Br)cc2)NC(=O)[C@@H]2C[C@H](Oc3ccc(-c4ccccc4)cc3)CN2C(=O)OC(C)(C)C)cc1

Ki [1]: > 10 µM
SMILES: CC(C)(C)OC(=O)N1C[C@@H](Oc2ccc(Br)cc2)C[C@H]1C(=O)N[C@@H](Cc1ccccc1)C(=O)O

Ki [1]: > 10 µM
SMILES: CC(C)C[C@H](NC(=O)[C@@H]1C[C@H](Oc2ccc(Br)cc2)CN1C(=O)OC(C)(C)C)C(=O)O

Ki [2]: 0.83 µM
Ki [4]: 2.1 µM
IC50 [5]: 15.8 µM
IC50 [6]: 21.9 µM
SMILES: CC(C)(C)OC(=O)N1C[C@@H](Oc2ccc(-c3ccc(Cl)cc3)cc2)C[C@H]1C(=O)N[C@@H](Cc1ccc(Br)cc1)C(=O)NS(=O)(=O)c1ccc(Cl)c([N+](=O)[O-])c1
IC50 [3]: 11.2 µM
